Test results: ChEMBL document CHEMBL3351280, “Exploration and pharmacokinetic profiling of phenylalanine based carbamates as novel substance p 1-7 analogues” (ACS Med Chem Lett, 2014)
Peptide text beside a SMILES is read from it.

Experiments:
[1] = Intrinsic clearance in human liver microsomes at 25 uM; format: ADME; settings: read-out: CLH
[2] = Half life in rat plasma at 25 uM; format: ADME, cell-free
[3] = Half life in human plasma at 25 uM; format: ADME, cell-free
[4] = biological target: T1, Solute carrier family 15 member 1 (Homo sapiens, UniProt P46059); test: Drug uptake in CHO-PepT1 cells expressing PepT1 (unknown origin) assessed as transporter mediated uptake at 25 uM; format: ADME, cell-based, Cricetulus griseus; settings: chinese hamster, cho-pept1, 25 µM
T1 sequence (P46059 whole entry): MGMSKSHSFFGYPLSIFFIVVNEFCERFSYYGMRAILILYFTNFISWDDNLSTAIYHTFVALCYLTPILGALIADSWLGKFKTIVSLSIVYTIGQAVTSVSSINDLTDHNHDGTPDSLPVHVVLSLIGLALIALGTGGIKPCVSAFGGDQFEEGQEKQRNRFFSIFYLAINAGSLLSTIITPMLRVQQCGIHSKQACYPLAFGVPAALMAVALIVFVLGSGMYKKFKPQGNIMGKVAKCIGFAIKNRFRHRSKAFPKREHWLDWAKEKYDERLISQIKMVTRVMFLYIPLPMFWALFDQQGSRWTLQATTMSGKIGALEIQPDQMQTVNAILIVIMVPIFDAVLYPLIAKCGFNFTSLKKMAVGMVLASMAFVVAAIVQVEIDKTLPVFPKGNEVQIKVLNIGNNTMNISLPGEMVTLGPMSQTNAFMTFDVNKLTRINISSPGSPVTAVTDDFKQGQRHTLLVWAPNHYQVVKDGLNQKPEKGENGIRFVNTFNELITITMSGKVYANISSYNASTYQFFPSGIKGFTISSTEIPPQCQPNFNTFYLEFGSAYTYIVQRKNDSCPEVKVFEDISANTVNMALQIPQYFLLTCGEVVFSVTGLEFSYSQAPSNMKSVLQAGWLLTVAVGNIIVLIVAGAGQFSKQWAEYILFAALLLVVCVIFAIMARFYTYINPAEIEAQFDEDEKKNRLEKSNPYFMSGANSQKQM

[5] = Drug uptake in CHOK1 cells at 25 uM; format: ADME, cell-based, Cricetulus griseus; settings: chinese hamster, cho-k1, 25 µM
in vitro [6] = settings: human, Caco-2
in vitro [7] = settings: human, Caco-2; remark: listed apart in the source
in vitro [8] = settings: human, Caco-2; remark: listed apart in the source
PepT1 = test: in vitro; settings: chinese hamster, CHO-PepT1 cells and CHO-K1 cells
[9] = Intrinsic clearance in human liver microsomes at 100 uM; format: ADME; settings: read-out: CLH
[10] = Half life in rat plasma at 100 uM; format: ADME, cell-free
[11] = Half life in human plasma at 100 uM; format: ADME, cell-free
[12] = biological target: T1, Solute carrier family 15 member 1; test: Drug uptake in CHO-PepT1 cells expressing PepT1 (unknown origin) assessed as transporter mediated uptake at 100 uM; format: ADME, cell-based, Cricetulus griseus; settings: chinese hamster, cho-pept1, 100 µM
Method in brief: (§1)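 Uptake was measured in CHO-PepT1 cells, which are stably transfected with PepT1, and in CHO-K1 cells as the control. It is expressed as pmol/mg protein/min. […] A PepT1/K1 uptake ratio above 1 was taken to indicate a PepT1 substrate. Values are mean ± SD.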

[13] = Drug uptake in CHOK1 cells at 100 uM; format: ADME, cell-based, Cricetulus griseus; settings: chinese hamster, cho-k1, 100 µM; method in brief: as §1
[14] = Apparent permeability from apical to basolateral side in human Caco2 cells at 100 uM; format: ADME, cell-based; settings: Caco-2
Method in brief: (§2)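 Caco-2 monolayers; apparent permeability coefficients (Papp) calculated from transport rates in the apical-to-basolateral and basolateral-to-apical directions. Efflux ratio is Papp(b–a)/Papp(a–b). The test concentration was 100 μM, or 25 μM for poorly soluble compounds after further dilution. Values are given as mean ± SD.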

[15] = Apparent permeability from basolateral to apical side in human Caco2 cells at 100 uM; format: ADME, cell-based; settings: Caco-2; method in brief: as §2
[16] = Fraction unbound in human plasma at 10 uM; format: ADME, cell-free
Method in brief: (§3)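 Human plasma protein binding was measured by equilibrium dialysis. The read-outs were fraction unbound and mass recovery.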

Plasma [17] = test: Drug recovery in human plasma at 10 uM; format: ADME, cell-free; method in brief: as §3
[18] = Fraction unbound in rat plasma at 10 uM; format: ADME, cell-free
Plasma [19] = test: Drug recovery in rat plasma at 10 uM; format: ADME, cell-free
[20] = Fraction unbound in rat brain at 10 uM; format: ADME, tissue-based
Brain = test: Unbound brain volume of distribution in rat at 10 uM; format: ADME, tissue-based; settings: in vivo
[21] = Drug recovery in rat brain at 10 uM; format: ADME, tissue-based; settings: read-out: Drug recovery
[22] = Apparent permeability from apical to basolateral side in human Caco2 cells; format: ADME, cell-based; settings: Caco-2
Method in brief: (§4)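 Caco-2 monolayers; apparent permeability coefficients (Papp) calculated from transport rates in the apical-to-basolateral and basolateral-to-apical directions. Efflux ratio is Papp(b–a)/Papp(a–b). Values are given as mean ± SD.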

[23] = Efflux ratio of apparent permeability from basolateral to apical side to apical to basolateral side of human Caco2 cells; format: ADME, cell-based; settings: Caco-2; method in brief: as §4
[24] = Intrinsic clearance in rat microsomes; format: ADME, Microsome
[25] = Intrinsic clearance in human microsomes; format: ADME, Microsome
Hepatocyte = test: Intrinsic clearance in rat hepatocytes; format: ADME, cell-based
Cytochrome P450 2D6 = Cytochrome P450 2D6 (Homo sapiens, UniProt P10635); test: Inhibition of CYP2D6 (unknown origin); format: ADME
Sequence of Cytochrome P450 2D6 (P10635 whole entry): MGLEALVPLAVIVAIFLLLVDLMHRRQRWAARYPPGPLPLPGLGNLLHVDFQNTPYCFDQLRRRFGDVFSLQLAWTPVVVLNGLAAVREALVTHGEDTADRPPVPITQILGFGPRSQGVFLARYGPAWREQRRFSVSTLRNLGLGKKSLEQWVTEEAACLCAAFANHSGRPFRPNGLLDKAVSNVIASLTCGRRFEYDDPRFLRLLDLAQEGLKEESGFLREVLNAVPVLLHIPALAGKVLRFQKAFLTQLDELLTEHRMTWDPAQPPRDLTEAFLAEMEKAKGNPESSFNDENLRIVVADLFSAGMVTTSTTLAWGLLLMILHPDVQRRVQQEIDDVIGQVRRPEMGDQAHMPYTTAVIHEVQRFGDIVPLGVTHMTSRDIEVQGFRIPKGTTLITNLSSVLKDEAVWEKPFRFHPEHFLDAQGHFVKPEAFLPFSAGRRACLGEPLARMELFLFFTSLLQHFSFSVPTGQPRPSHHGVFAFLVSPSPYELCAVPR

Cytochrome P450 3A4 = Cytochrome P450 3A4 (Homo sapiens, UniProt P08684); test: Inhibition of CYP3A4 (unknown origin); format: ADME
Sequence of Cytochrome P450 3A4 (P08684 whole entry): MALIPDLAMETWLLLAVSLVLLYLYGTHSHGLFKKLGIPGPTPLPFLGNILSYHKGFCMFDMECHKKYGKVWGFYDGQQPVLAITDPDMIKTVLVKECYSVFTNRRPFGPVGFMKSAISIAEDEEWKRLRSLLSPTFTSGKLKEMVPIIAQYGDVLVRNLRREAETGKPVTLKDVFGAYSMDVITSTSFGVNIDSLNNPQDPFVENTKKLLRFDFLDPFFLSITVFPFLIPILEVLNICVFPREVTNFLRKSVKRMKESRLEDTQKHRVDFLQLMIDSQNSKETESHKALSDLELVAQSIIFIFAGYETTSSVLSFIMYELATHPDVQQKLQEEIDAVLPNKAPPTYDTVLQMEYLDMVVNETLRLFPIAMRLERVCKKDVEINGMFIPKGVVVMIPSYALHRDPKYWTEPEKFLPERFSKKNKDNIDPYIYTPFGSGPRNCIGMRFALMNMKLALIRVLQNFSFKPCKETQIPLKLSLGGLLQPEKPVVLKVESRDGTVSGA

Cytochrome P450 1A2 = biological target: T2, Cytochrome P450 1A2 (Homo sapiens, UniProt P05177); test: Inhibition of CYP1A2 (unknown origin); format: ADME
T2 sequence (P05177 whole entry): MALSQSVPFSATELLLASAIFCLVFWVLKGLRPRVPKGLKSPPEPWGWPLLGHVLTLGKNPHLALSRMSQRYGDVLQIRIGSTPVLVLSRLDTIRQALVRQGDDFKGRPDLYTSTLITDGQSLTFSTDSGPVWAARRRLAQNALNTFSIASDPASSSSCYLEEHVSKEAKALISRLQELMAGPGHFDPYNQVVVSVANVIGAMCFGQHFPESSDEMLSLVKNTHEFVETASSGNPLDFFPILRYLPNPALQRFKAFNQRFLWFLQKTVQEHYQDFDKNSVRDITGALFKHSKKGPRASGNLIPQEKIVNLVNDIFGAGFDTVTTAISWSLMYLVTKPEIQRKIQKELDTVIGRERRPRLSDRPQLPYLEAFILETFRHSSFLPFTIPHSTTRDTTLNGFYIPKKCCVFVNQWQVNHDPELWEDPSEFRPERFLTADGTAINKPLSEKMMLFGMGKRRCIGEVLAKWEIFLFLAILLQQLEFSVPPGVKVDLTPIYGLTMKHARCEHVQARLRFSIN

Cytochrome P450 2C9 = Cytochrome P450 2C9 (Homo sapiens, UniProt P11712); test: Inhibition of CYP2C9 (unknown origin); format: ADME
Sequence of Cytochrome P450 2C9 (P11712 whole entry): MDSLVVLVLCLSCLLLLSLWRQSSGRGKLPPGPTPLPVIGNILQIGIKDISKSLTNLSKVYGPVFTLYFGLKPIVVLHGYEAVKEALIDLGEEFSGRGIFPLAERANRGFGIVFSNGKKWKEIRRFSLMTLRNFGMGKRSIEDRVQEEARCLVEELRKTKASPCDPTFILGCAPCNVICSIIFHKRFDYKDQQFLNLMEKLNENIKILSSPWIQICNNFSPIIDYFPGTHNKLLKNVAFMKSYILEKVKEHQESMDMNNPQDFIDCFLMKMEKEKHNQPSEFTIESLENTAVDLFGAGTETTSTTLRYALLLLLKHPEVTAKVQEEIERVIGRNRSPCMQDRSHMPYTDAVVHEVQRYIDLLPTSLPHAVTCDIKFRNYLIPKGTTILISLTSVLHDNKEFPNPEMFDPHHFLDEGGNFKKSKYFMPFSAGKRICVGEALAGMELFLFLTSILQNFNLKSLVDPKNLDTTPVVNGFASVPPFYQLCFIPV

SMILES	microsomal CLint at 25 µM [1] [µL/min/mg]	half-life at 25 µM [2] [h]	half-life at 25 µM [3] [h]	Drug uptake [4] [pmol/min/mg]	Drug uptake [5] [pmol/min/mg]	Papp A→B at 25 µM (in vitro [6]) [×10⁻⁶ cm/s]	Papp B→A at 25 µM (in vitro [7]) [×10⁻⁶ cm/s]	Drug recovery (Plasma [17]) [%]	Drug recovery (Plasma [19]) [%]	other results
O=C(N[C@@H](Cc1ccccc1)c1nnc(-c2ccccc2)o1)OCc1ccccc1	287	8.7	11.2	1082	1128	–	–	–	–	–
CS(=O)(=O)NC(=O)[C@H](Cc1ccccc1)NC(=O)OCc1ccccc1	–	–	–	–	–	–	–	–	–	microsomal CLint at 100 µM [9]: 17 µL/min/mg; half-life at 100 µM [10]: 6.9 h; half-life at 100 µM [11]: 26.7 h; Drug uptake [12]: 90 pmol/min/mg; Drug uptake [13]: 77 pmol/min/mg; Papp A→B at 100 µM [14]: 6 ×10⁻⁶ cm/s; Papp B→A at 100 µM [15]: 3 ×10⁻⁶ cm/s
O=C(N[C@@H](Cc1ccccc1)C(=O)NNC(=O)c1ccccc1)OCc1ccccc1	65	0.31	9.9	127	156	11	14	–	–	efflux ratio at 25 µM (in vitro [8]): 1.3; uptake ratio at 25 µM (PepT1): 0.8
NC(=O)[C@@H]1[C@H](c2ccccc2)CCN1C(=O)[C@@H](N)Cc1ccccc1	–	–	–	–	–	–	–	> 95	> 95	Vdu (Brain): 3.4 mL/g; recovery at 10 µM [21]: > 95%

Further lines, with some results ahead:

microsomal CLint at 25 µM [1] [µL/min/mg]	half-life at 25 µM [2] [h]	half-life at 25 µM [3] [h]	Drug uptake [4] [pmol/min/mg]	Drug uptake [5] [pmol/min/mg]	Papp A→B at 25 µM (in vitro [6]) [×10⁻⁶ cm/s]	Papp B→A at 25 µM (in vitro [7]) [×10⁻⁶ cm/s]	Drug recovery (Plasma [17]) [%]	Drug recovery (Plasma [19]) [%]	SMILES	other results
11	8.7	6.6	4	4	52	62	–	–	N#CNC(=O)[C@H](Cc1ccccc1)NC(=O)OCc1ccccc1	efflux ratio at 25 µM (in vitro [8]): 1.2; uptake ratio at 25 µM (PepT1): 1
–	–	–	–	–	–	–	> 65	> 70	NC(=O)[C@H](Cc1ccccc1)NC(=O)OCc1ccccc1	fraction unbound at 10 µM [16]: 0.19; fraction unbound at 10 µM [18]: 0.18; fraction unbound at 10 µM [20]: 0.17; Vdu (Brain): 6 mL/g; recovery at 10 µM [21]: > 95%; Papp A→B [22]: 31 ×10⁻⁶ cm/s; efflux ratio [23]: 1; microsomal CLint [24]: 21.2 µL/min/mg; microsomal CLint [25]: 22.6 µL/min/mg; CLH (Hepatocyte): 39.4 µL/min/mg; INH (Cytochrome P450 2D6): > 20 µM; INH (Cytochrome P450 3A4): > 20 µM; INH (Cytochrome P450 1A2): > 20 µM; INH (Cytochrome P450 2C9): > 20 µM
–	–	–	–	–	–	–	22	1	NC(=O)[C@H](Cc1ccccc1)NC(=O)[C@@H](N)Cc1ccccc1 (H-Phe-Phe-NH2)	microsomal CLint [24]: 103 µL/min/mg; microsomal CLint [25]: 97.3 µL/min/mg
23	0.06	7.9	5	4	60	45	–	–	O=C(N[C@@H](Cc1ccccc1)C(=O)NO)OCc1ccccc1	–
